# Target: Protein kinase C (PKC)
# Assay: Inhibition of protein kinase C (PKC) purified from rat brain
# Summary of the method: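 Mostly purified rat brain PKC, histone kinase assay on ice-set tubes: 3 nM TPA, 8 μg/mL phosphatidylserine, 1 mM EGTA (no calcium), 4% glycerol, 20 mM Tris-Cl pH 7.4. Started with [γ-32P]ATP (20 μM), MgCl2 10 mM, p-nitrophenyl phosphate 5 mM, lysine-rich histone 240 μg/mL; 30 °C, 10 min; radioactivity counted. Compounds 0.16–160 μg/mL, 2.4% DMSO final; duplicate runs averaged.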
row,Structure (SMILES),IC50
1,CCCCCCCCCCCCCCC[C@@]1(O)C[N+](C)(C)C[C@@H](CC(=O)[O-])O1 [HEMIACYLCARNITINIUM],49.6 µM
2,CCCCCCCCCCCCCCCC(=O)C[N+](C)(C)CCCO.[Br-],6.9 µM
3,CCCCCCCCCCCCCCCC1(OC)C[N+](C)(C)CCO1.[Br-] (configuration not stated),3.9 µM
4,CCCCCCCCCCCCCCCCCCC1(O)C[N+](C)(C)CCO1.[Br-] (configuration not stated),6.5 µM
5,CCCCCCCCCCC1(O)C[N+](C)(C)CCO1.[Br-] (configuration not stated),170 µM
6,CCCCCCCCCCCCC1(O)C[N+](C)(C)CCO1.[Br-] (configuration not stated),13 µM
7,CCCCCCCCCCCCCCCC(=O)OC(CC(=O)[O-])C[N+](C)(C)C (racemic) [Palmitoyl-carnitine],15.8 µM

# Second part, the compound after the results:
row,IC50,Structure (SMILES)
1,7.6 µM,CCCCCCCCCCCCCCCCC1(O)C[N+](C)(C)CCO1.[Br-] (configuration not stated)
2,7.6 µM,CCCCCCCCCCCCCCC1(O)C[N+](C)(C)CCO1.[Br-] (configuration not stated)
3,7.1 µM,CCCCCCCCCCCCCCCCCC1(O)C[N+](C)(C)CCO1.[Br-] (configuration not stated)
4,7.3 µM,CCCCCCCCCCCCCCCC1(O)C[N+](C)(C)CCO1.[Br-] (configuration not stated)
5,12 µM,CCCCCCCCCCCCCC1(O)C[N+](C)(C)CCO1.[Br-] (configuration not stated)

# From ChEMBL document CHEMBL1127061, “Hemicholinium and related lipids: inhibitors of protein kinase C” (J Med Chem, 1993)
